Laboratory results: paper PMC5743469 (Theranostics, 2018)
Entries after “also recorded” stand apart in the source; their conditions may differ. Ends that are not written are not given here.

Columns and labels:
[1] = system: HSV-1 (F strain); assay: Post-entry inhibition assay; format: cell-based; conditions: time of addition experiment, peptide added to cells at 5 μg/mL after HSV-1 infection
[2] = system: Vero cells; assay: MTT cytotoxicity assay; format: cell-based, African green monkey; conditions: 48 h incubation, 0 to 200 μg/mL
Outline: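 Vero cells were grown in MEM with 10% FBS at 37 ℃ and 5% CO2, seeded and cultured for 24 h. Medium was then replaced with fresh medium holding peptide at 0–200 μg/mL for 48 h at 37 ℃. MTT stock (5 mg/mL in PBS) was added for 4 h. Formazan was dissolved in DMSO for 10 min at room temperature and absorbance read at 570 nm.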

[3] = system: Vero cells; assay: Cellular uptake and localization of FITC-labeled peptides; format: cell-based, African green monkey; conditions: N-terminus FITC-labeled peptide, 10 μg/mL, 24 h at 37 ℃; confocal microscopy and flow cytometry (average FITC intensity)

## LWHHIWHFVHHLI-NH2 [Eval418-FH5]
[1]
  inhibitory rate of plaque formation when added after HSV-1 infection: 29.72%
[2]
  CC50 (50% cytotoxicity concentration): 106.68 µg/mL
[3]
  cellular uptake in Vero cells: significant cellular uptake; also recorded: considerable cellular uptake
